T cruzi inh = blocks replication of Trypanosoma cruzi. AID 1885. 300,000 compounds, 1.4% hits. inhibition, % (concentration not given with the values). T. cruzi beta-gal in NIH3T3, luminescence, 90 h;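 active = mean inhibition across valid replicates above about 55%, limit read from the data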;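 also: signal also drops with host cell toxicity which is not excluded here; higher percent means less beta-gal luminescence so fewer parasites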
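System: mouse NIH/3T3 fibroblasts infected with β-gal-expressing T. cruzi Tulahuen C4 / Input: NIH/3T3 cells, 5,000 per well / Buffer or medium: Low-serum DMEM with 2% FBS / Probe or stimulus: 5000 reporter trypomastigotes per well / Schedule: ≥90 h infection period, 3 h prior cell attachment / Measured by: GalScreen luminescence, 60 min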
Jurkat NFkB inh = inhibitors of the PMA/ionomycin-induced NF-kB reporter in Jurkat cells. 330,000 compounds, 0.53% hits. inhibition, % at 4 µM. AID 435003. PMA/ionomycin-induced NF-kB luciferase reporter, luminescence; in the data active = inhibition above about 50%
HSF1 inhib = HSF1 inhibition; activity change, negative = inhibition, % at 7.5 µM (by protocol); 300,000 compounds, 0.77% hits; NIH3T3-HGL HSE-luciferase, MG132-induced, luminescence 8 h; active compounds read low;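 active = more than half of replicate wells show activity change below -50%, luminescence cut by over half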;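 also: luciferase reports HSF-1 transcriptional activity via heat shock element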
697 NFkB inh = lowers PMA/ionomycin-induced NF-kB signal in 697 B cells | 697 B-cell NF-kB luciferase reporter, 16 h | inhibition, % at 4 µM | 330,000 compounds, 0.33% hits; in the data active = inhibition above about 35%
GPR7 antag = blocks human GPR7 receptor signaling; P48145; GPR7-expressing cells, fluorescence antagonist assay; 290,000 compounds, 1.1% hits; inhibition, % at 4.4 µM; in the data active = inhibition above about 16%, passing the limit was not always enough;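 also: cells stimulated with the agonist NPW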
Target sequence (P48145 whole entry, looked up): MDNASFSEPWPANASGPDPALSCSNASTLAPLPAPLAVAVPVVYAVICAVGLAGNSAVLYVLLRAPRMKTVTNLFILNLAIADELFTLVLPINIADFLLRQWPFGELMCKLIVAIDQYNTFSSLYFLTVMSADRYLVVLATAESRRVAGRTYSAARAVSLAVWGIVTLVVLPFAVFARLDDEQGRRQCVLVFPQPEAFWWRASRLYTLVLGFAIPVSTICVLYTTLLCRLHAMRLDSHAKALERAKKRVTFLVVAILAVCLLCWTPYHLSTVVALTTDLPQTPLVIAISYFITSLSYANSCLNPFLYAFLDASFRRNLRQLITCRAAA
HSF1 activator = increases HSF-1 driven luciferase reporter signal. AID 504408. activation, % at 9 µM. NIH3T3-HGL HSF-1 luciferase reporter, MG132, 8 h; 100% = twice DMSO control signal. 300,000 compounds, 1.7% hits;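 active = mean replicate activation of at least 50% with a set share of replicates each reaching 50%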
Each line names hits and unclear results; the compound was inactive in the other large screens. The list is not random: actives were taken first. Their share in the collection is about 4.8%.

Cc1nc(C)c(-c2ccc(SCc3ccc([N+](=O)[O-])cc3)nn2)s1	HSF1 activator 52.3
O=C(OCC(=O)N1CCN(S(=O)(=O)c2ccc(Cl)cc2)CC1)c1ccc([N+](=O)[O-])o1	GPR7 antag 20, HSF1 activator inconclusive
O=C(NCc1ccco1)C(c1ccccc1F)N(Cc1cccnc1)C(=O)Cn1nnc2ccccc21 (stereo not given)	T cruzi inh 66.4
CCOc1cc(-c2nc(-c3ccccc3)c(-c3cc([N+](=O)[O-])ccc3C)[nH]2)ccc1O	T cruzi inh 57
O=C(N/N=C/c1ccc(Cl)cc1Cl)c1cccc(F)c1	HSF1 activator 56
O=C(NCc1cccs1)C1CCCN1C(=O)Nc1ccc(Cl)cc1 (stereo not given)	none
C/C=C(\C)C(=O)OC(C)(C)[C@H]1Cc2cc3ccc(=O)oc3cc2O1	none
O=Cc1ccc(OCc2cccc(C(F)(F)F)c2)cc1O	none
O=C(Nn1c(-c2ccc(Br)cc2)nc2ccccc2c1=O)c1cccnc1	none
CCOC(=O)c1c(-c2ccc(OC)cc2)cn2ccccc12	none
COc1ccc(-c2cc(C(=O)Nc3ccccc3O)c3ccccc3n2)cc1OC	HSF1 activator 71
COc1ccc(NS(=O)(=O)c2cccc(C(=O)N3CCCC(C)C3)c2)cc1 (stereo not given)	none (no result: GPR7 antag)
Cc1oc(=O)c(NC(=O)c2ccccc2)cc1C(=O)c1ccccc1	HSF1 activator 121.4
COC(=O)c1ccccc1C(=O)N(c1ccccc1)c1ccccc1	none (no result: GPR7 antag)
O=C(CCN1C(=O)c2ccccc2S1(=O)=O)Nc1ccc(F)c(F)c1F	none (no result: GPR7 antag)
COc1ccc(CCNC(=O)C(=O)NCC2OCCN2S(=O)(=O)c2ccc3c(c2)OCCO3)cc1OC (stereo not given)	none
CC(=O)Nc1ccc2oc(-c3ccccc3)nc2c1	none
CCOc1ccc(S(=O)(=O)NC(C)(C)C)cc1-c1nc2c(C(C)(C)C)nn(C)c2c(=O)[nH]1	T cruzi inh 67.4
Cc1cc(C(=O)Nc2nc(-c3ccccn3)cs2)ccc1[N+](=O)[O-]	T cruzi inh 80.3
O=C(c1ccccc1)c1cc2ccccc2o1	HSF1 activator 54.2
Nn1c(SCC(=O)Nc2ccc3c(c2)OCCO3)nnc1C(F)(F)F	GPR7 antag 14
O=C(c1ccc(COc2ccccc2Br)o1)N1CCCCCC1	none
O=C(c1ccc(CSc2nc3ccncc3[nH]2)cc1)N1CCCCCC1	none
CN1C(=O)S/C(=C\c2ccc(-n3cncn3)cc2)C1=O	none
CC1(C)CC(=O)c2cnc(N3CCc4ccccc4C3)nc2C1	HSF1 activator 55
Cc1c(Cl)cccc1NC(=O)COC(=O)c1c2c(nc3ccccc13)CCN(Cc1ccccc1)C2	T cruzi inh 68
O=c1c(/C=N\NS(=O)(=O)c2ccccc2)coc2ccc(Cl)cc12	HSF1 inhib -75.0
COC(=O)C(NNc1ccccc1)(NC(=O)c1cccc(F)c1)C(F)(F)F (stereo not given)	none
Cc1ccccc1OCCNC(=O)c1ccc2ccccc2n1	HSF1 activator 86
O=C(Cn1ccnc1)c1ccc(Cl)cc1	T cruzi inh 59.0
CCN1CC(CN(C)Cc2nc(COc3ccccc3)no2)CC1=O (stereo not given)	HSF1 activator 54.8
COc1cc(C(F)(F)F)c(C(=O)N(C)Cc2cc(Cl)cc(Cl)c2)cn1	none
CN(C)c1ccc(N/C=C/C(=O)c2ccco2)cc1	none
O=C(CCl)N1N=C(c2ccco2)CC1c1cccs1 (stereo not given)	HSF1 activator 54.8 (no result: Jurkat NFkB inh, 697 NFkB inh)
